In ChEMBL document CHEMBL3392996, “Non-transpeptidase binding arylthioether β-lactams active against Mycobacterium tuberculosis and Moraxella catarrhalis” (2015):
≈ marks a conversion by molar mass, not a printed value. Calls of active or inactive are those of the source. No cut-off for these calls is given here.

How the values were obtained:
[1] = test system: Moraxella catarrhalis; assay: Antimicrobial activity against Moraxella catarrhalis clinical isolates incubated for 48 hrs by microdilution broth method; format: functional
Procedure, shortened: (§1)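 Stocks in DMSO were diluted at least 10-fold into Mueller-Hinton broth, then 2-fold serially diluted in MH from 500 to 15.6 μg/ml. Bacteria were added, with DMSO-only dilution controls, and incubated at 37 °C for 48 h. Growth was scored at 24 and 48 h. MIC was the lowest concentration with no growth. Run in quadruplicate.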

[2] = test system: Mycobacterium tuberculosis; assay: Antimicrobial activity against Mycobacterium tuberculosis H37Rv incubated for 48 hrs by microdilution broth method; format: functional
[3] = test system: Moraxella catarrhalis; assay: Bactericidal activity against Moraxella catarrhalis clinical isolates incubated for 48 hrs by microdilution broth method and standard plating method; format: functional
Procedure, shortened: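 Broth microdilution in Mueller-Hinton broth, 2-fold series from 500 to 15.6 μg/ml, with DMSO-only controls, 37 °C for 48 h. Wells showing no growth were plated (10 μL) on MH agar. MBC was the lowest concentration giving no growth on plating. Run in quadruplicate.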

[4] = test system: Escherichia coli; assay: Antimicrobial activity against broad spectrum beta-lactamase producing Escherichia coli GB 8 incubated for 48 hrs by microdilution broth method; format: functional, organism-based; procedure, shortened: as §1
[5] = test system: Klebsiella pneumoniae; assay: Antimicrobial activity against AmpC producing Klebsiella pneumoniae MISC 304 incubated for 48 hrs by microdilution broth method; format: functional, organism-based; procedure, shortened: as §1
[6] = test system: Enterococcus faecalis; assay: Antimicrobial activity against Enterococcus faecalis ATCC 29212 incubated for 48 hrs by microdilution broth method; format: functional, organism-based; procedure, shortened: as §1
[7] = test system: Klebsiella pneumoniae; assay: Antimicrobial activity against AmpC producing Klebsiella pneumoniae KLEB 249 incubated for 48 hrs by microdilution broth method; format: functional, organism-based; procedure, shortened: as §1
[8] = test system: Pseudomonas aeruginosa; assay: Antimicrobial activity against Pseudomonas aeruginosa ATCC 27853 incubated for 48 hrs by microdilution broth method; format: functional, organism-based; procedure, shortened: as §1
[9] = test system: Escherichia coli; assay: Antimicrobial activity against extended spectrum beta-lactamase and carbapenemase producing Escherichia coli ESBL L109 incubated for 48 hrs by microdilution broth method; format: functional, organism-based; procedure, shortened: as §1
[10] = test system: Klebsiella pneumoniae; assay: Antimicrobial activity against extended spectrum beta-lactamase and carbapenemase producing Klebsiella pneumoniae ESBL L174 incubated for 48 hrs by microdilution broth method; format: functional, organism-based; procedure, shortened: as §1
[11] = test system: Escherichia coli; assay: Antimicrobial activity against broad spectrum beta-lactamase producing Escherichia coli MISC 206 incubated for 48 hrs by microdilution broth method; format: functional, organism-based; procedure, shortened: as §1
[12] = test system: Stenotrophomonas maltophilia; assay: Antimicrobial activity against metallo beta-lactamases producing Stenotrophomonas maltophilia GM24 incubated for 48 hrs by microdilution broth method; format: functional, organism-based; procedure, shortened: as §1
[13] = test system: Citrobacter freundii; assay: Antimicrobial activity against AmpC producing Citrobacter freundii CITRO 21 incubated for 48 hrs by microdilution broth method; format: functional, organism-based; procedure, shortened: as §1
[14] = test system: Klebsiella pneumoniae; assay: Antimicrobial activity against extended spectrum beta-lactamase and carbapenemase producing Klebsiella pneumoniae KPC L133 incubated for 48 hrs by microdilution broth method; format: functional, organism-based; procedure, shortened: as §1
[15] = test system: Acinetobacter baumannii; assay: Antimicrobial activity against extended spectrum beta-lactamase and carbapenemase producing Acinetobacter baumannii L185 incubated for 48 hrs by microdilution broth method; format: functional, organism-based; procedure, shortened: as §1
[16] = test system: Citrobacter freundii; assay: Antimicrobial activity against extended spectrum beta-lactamase producing Citrobacter freundii Citro 314 incubated for 48 hrs by microdilution broth method; format: functional, organism-based; procedure, shortened: as §1
[17] = test system: Escherichia coli; assay: Antimicrobial activity against extended spectrum beta-lactamase and carbapenemase producing Escherichia coli ESBL L108 incubated for 48 hrs by microdilution broth method; format: functional, organism-based; procedure, shortened: as §1
[18] = test system: Acinetobacter baumannii; assay: Antimicrobial activity against extended spectrum beta-lactamase and carbapenemase producing Acinetobacter baumannii L186 incubated for 48 hrs by microdilution broth method; format: functional, organism-based; procedure, shortened: as §1
[19] = test system: Staphylococcus aureus; assay: Antimicrobial activity against Staphylococcus aureus ATCC 25923 incubated for 48 hrs by microdilution broth method; format: functional, organism-based; procedure, shortened: as §1
[20] = test system: Escherichia coli; assay: Antimicrobial activity against Escherichia coli ATCC 25922 incubated for 48 hrs by microdilution broth method; format: functional, organism-based; procedure, shortened: as §1
[21] = test system: Escherichia coli; assay: Antimicrobial activity against extended spectrum beta-lactamase producing Escherichia coli MISC 262 incubated for 48 hrs by microdilution broth method; format: functional, organism-based; procedure, shortened: as §1
[22] = test system: Acinetobacter baumannii; assay: Antimicrobial activity against extended spectrum beta-lactamase and carbapenemase producing Acinetobacter baumannii L187 incubated for 48 hrs by microdilution broth method; format: functional, organism-based; procedure, shortened: as §1

Compound	MIC [1] [mg/L]	MIC [2] [mg/L]	MBC [3] [mg/L]	further results
O=C1CC(Sc2cccc(F)c2)N1 (racemic)	> 200	100 (≈ 507 µM)	–	–
CC(NC(=O)N1C(=O)CC1Sc1ccccc1)c1cccc2ccccc12 (racemic)	> 200	> 100	> 200	–
O=C1CC(Sc2ccccc2C(F)(F)F)N1 (racemic)	1.5 (≈ 6.07 µM)	≥ 100	1.5 (≈ 6.07 µM)	–
COc1ccc(SC2CC(=O)N2C(=O)NCc2ccccc2)cc1OC (racemic)	200 (≈ 537 µM)	250 (≈ 671 µM)	> 200	–
O=C1CC(Sc2cccs2)N1 (racemic)	25 (≈ 135 µM)	6.25 (≈ 33.7 µM)	100 (≈ 540 µM)	–
O=C1CC(Sc2ccc(F)cc2F)N1C(=O)Nc1ccccc1F (racemic)	–	25 (≈ 71 µM)	–	–
O=C1CC(Sc2c(F)c(F)c(F)c(F)c2F)N1C(=O)NCc1ccccc1 (racemic)	3.1 (≈ 7.7 µM)	> 100	6.25 (≈ 15.5 µM)	–
O=C1CC(Sc2ccc(F)c(Cl)c2)N1 (racemic)	12.5 (≈ 54 µM)	25 (≈ 108 µM)	25 (≈ 108 µM)	–
COc1ccc(SC2CC(=O)N2)cc1 (racemic)	200 (≈ 956 µM)	100 (≈ 478 µM)	> 200	–
O=C1CC(Sc2ccc(F)cc2)N1C(=O)NC(c1ccccc1)c1ccccc1 (racemic)	> 200	> 100	> 200	–
O=C1CC(Sc2ccccc2)N1 (racemic)	> 200	25 (≈ 139 µM)	–	–
O=C1CC(Sc2cccc(F)c2)N1C(=O)NCc1ccccc1 (racemic)	25 (≈ 75.7 µM)	–	100 (≈ 303 µM)	MIC [4]: inactive; MIC [5]: inactive; MIC [6]: inactive; MIC [7]: inactive; MIC [8]: inactive; MIC [9]: inactive; MIC [10]: inactive; MIC [11]: inactive; MIC [12]: inactive; MIC [13]: inactive; MIC [14]: inactive; MIC [15]: inactive; MIC [16]: inactive; MIC [17]: inactive; MIC [18]: inactive; MIC [19]: inactive; MIC [20]: inactive; MIC [21]: inactive; MIC [22]: inactive
C#CCCCC(=O)N1C(=O)CC1Sc1ccccc1 (racemic)	100 (≈ 366 µM)	45 (≈ 165 µM)	100 (≈ 366 µM)	–
O=C1CC(Sc2ccccc2F)N1 (racemic)	200 (≈ 1010 µM)	25 (≈ 127 µM)	–	–
O=C1CC(Sc2cccs2)N1C(=O)NCc1ccccc1 (racemic)	50 (≈ 157 µM)	6.25 (≈ 19.6 µM)	100 (≈ 314 µM)	–
COc1ccc(OC)c(SC2CC(=O)N2C(=O)NCc2ccccc2)c1 (racemic)	100 (≈ 268 µM)	50 (≈ 134 µM)	200 (≈ 537 µM)	–
O=C1CC(Sc2ccc(F)cc2Cl)N1 (racemic)	12.5 (≈ 54 µM)	25 (≈ 108 µM)	50 (≈ 216 µM)	–
O=C1CC(Sc2ccc(F)c(Cl)c2)N1C(=O)NCc1ccccc1 (racemic)	6.25 (≈ 17.1 µM)	25 (≈ 68.5 µM)	6.25 (≈ 17.1 µM)	–
O=C1CC(Sc2ccc(F)cc2F)N1C(=O)NCc1ccccc1 (racemic)	1.63 (≈ 4.68 µM)	100 (≈ 287 µM)	1.63 (≈ 4.68 µM)	–
O=C1CC(Sc2ccc(C(F)(F)F)cc2)N1 (racemic)	100 (≈ 404 µM)	12.5 (≈ 50.6 µM)	100 (≈ 404 µM)	–
C=CCSC1CC(=O)N1 (racemic)	> 200	> 200	–	–
O=C1CC(Sc2ccccc2)N1C(=O)NC1c2ccccc2-c2ccccc21 (racemic)	–	> 100	–	–
O=C1CC(Sc2ccc(F)cc2F)N1 (racemic)	1.5 (≈ 6.97 µM)	3.13 (≈ 14.5 µM)	3.13 (≈ 14.5 µM)	–
O=C1CC(Sc2cccc3ccccc23)N1 (racemic)	100 (≈ 436 µM)	> 250	> 200	–
O=C1CC(Sc2ccc(Cl)cc2Cl)N1 (racemic)	6.25 (≈ 25.2 µM)	25 (≈ 101 µM)	6.25 (≈ 25.2 µM)	–
O=C1CC(Sc2c(F)c(F)c(F)c(F)c2F)N1 (racemic)	1.5 (≈ 5.57 µM)	> 100	1.5 (≈ 5.57 µM)	–
O=C1CC(Sc2ccccc2)N1C(=O)NC(c1ccccc1)c1ccccc1 (racemic)	–	50 (≈ 129 µM)	–	–
COc1ccc(OC)c(SC2CC(=O)N2)c1 (racemic)	100 (≈ 418 µM)	250 (≈ 1040 µM)	> 200	–
O=C1CC(Sc2ccc(F)c(F)c2)N1 (racemic)	50 (≈ 232 µM)	50 (≈ 232 µM)	50 (≈ 232 µM)	–
